Square brackets hold non-standard residues; d marks the D form. Peptide text beside a SMILES is read from it. * marks the point of attachment. ξ: configuration not given here. Bip = N[C@@H](Cc1ccc(-c2ccccc2)cc1)C(=O)O; Phe(4-NH2) = Nc1ccc(C[C@H](N)C(=O)O)cc1; Cbz = O=C(OCc1ccccc1)*; ξPip = O=C(O)C1CCCCN1
What was measured:
[1] = target: Procathepsin L (Homo sapiens, UniProt P07711); assay: Inhibition of recombinant cathepsin-L (unknown origin) using Z-Phe-Arg-AMC as substrate by fluorescence assay
How it was run: (§1)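 Kinetic assay with recombinant enzyme. Peptide amide stock concentrations were set by amino-acid analysis. Ki was derived from at least three inhibitor concentrations, each measured in duplicate.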

[2] = species on record: Homo sapiens; assay: Selectivity ratio of Ki for recombinant cathepsin-B (unknown origin) to Ki for recombinant cathepsin-L (unknown origin)
How it was run: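 Selectivity factor FB = Ki(CatB)/Ki(CatL). Both Ki values come from kinetic runs with the recombinant enzymes, each using at least three inhibitor concentrations in duplicate.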

[3] = target: Cathepsin B (Homo sapiens, UniProt P07858); assay: Inhibition of recombinant cathepsin-B (unknown origin) using Z-Arg-Arg-AMC as substrate by fluorescence assay; how it was run: as §1
[4] = target: T1, Cathepsin K (Homo sapiens, UniProt P43235); assay: Inhibition of recombinant cathepsin-K (unknown origin) using Z-Phe-Arg-AMC as substrate by fluorescence assay
T1 sequence (P43235 whole entry): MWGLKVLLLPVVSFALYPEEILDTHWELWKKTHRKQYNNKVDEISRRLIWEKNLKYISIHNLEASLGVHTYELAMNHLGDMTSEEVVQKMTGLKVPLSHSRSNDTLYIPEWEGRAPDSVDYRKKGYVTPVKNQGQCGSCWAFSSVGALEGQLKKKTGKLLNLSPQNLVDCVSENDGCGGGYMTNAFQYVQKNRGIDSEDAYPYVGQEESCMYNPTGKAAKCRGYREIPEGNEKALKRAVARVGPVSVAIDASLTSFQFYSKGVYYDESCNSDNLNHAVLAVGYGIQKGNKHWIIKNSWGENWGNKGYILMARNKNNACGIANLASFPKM
How it was run: (§2)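 Recombinant enzyme kinetics. Inhibitor stocks were quantified by amino-acid analysis. Ki was obtained from a minimum of four inhibitor concentrations, each run in duplicate.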

[5] = species on record: Homo sapiens; assay: Selectivity ratio of Ki for recombinant cathepsin-S (unknown origin) to Ki for recombinant cathepsin-L (unknown origin)
How it was run: (§3)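 FK = Ki(CatK)/Ki(CatL) and FS = Ki(CatS)/Ki(CatL). Each Ki comes from recombinant enzyme kinetics over a minimum of four inhibitor concentrations, each measured in duplicate.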

[6] = species on record: Homo sapiens; assay: Selectivity ratio of Ki for recombinant cathepsin-K (unknown origin) to Ki for recombinant cathepsin-L (unknown origin); how it was run: as §3
[7] = target: Cathepsin S (Homo sapiens, UniProt P25774); assay: Inhibition of recombinant cathepsin-S (unknown origin) using Z-Val-Arg-AMC as substrate by fluorescence assay; how it was run: as §2
Cathepsin S, sequence (P25774 whole entry): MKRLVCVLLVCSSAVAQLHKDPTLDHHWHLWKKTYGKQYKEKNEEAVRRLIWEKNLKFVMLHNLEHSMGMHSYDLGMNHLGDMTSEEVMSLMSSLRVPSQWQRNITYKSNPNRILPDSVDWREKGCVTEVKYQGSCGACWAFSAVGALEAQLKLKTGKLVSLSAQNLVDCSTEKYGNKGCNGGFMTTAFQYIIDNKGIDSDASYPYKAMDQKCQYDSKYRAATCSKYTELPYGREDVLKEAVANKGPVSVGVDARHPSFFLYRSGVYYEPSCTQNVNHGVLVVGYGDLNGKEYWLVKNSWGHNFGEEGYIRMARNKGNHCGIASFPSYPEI

Procathepsin L, sequence (P07711 whole entry): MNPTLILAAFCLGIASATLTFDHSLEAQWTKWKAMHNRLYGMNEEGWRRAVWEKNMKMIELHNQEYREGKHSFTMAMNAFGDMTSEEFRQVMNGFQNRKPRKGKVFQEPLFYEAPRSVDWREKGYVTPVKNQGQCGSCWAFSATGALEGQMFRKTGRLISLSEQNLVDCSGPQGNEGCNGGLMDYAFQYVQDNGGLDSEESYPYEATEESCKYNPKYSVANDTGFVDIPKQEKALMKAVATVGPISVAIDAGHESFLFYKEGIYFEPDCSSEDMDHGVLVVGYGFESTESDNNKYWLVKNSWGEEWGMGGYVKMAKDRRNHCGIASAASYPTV

Ki [1] | Ratio Ki [2] | Ki [3] | Ki [4] | Ratio Ki [5] | Ratio Ki [6] | Ki [7] | SMILES
7.8 µM | 80 | 623 µM | – | – | – | – | NCCCC[C@H](NC(=O)[C@H](Cc1ccccc1)NC(=O)C1=CCCC1)C(N)=O
23 µM | 11 | 245 µM | – | – | – | – | Cc1ccccc1-c1ccc(C[C@H](NC(=O)OCc2ccccc2)C(=O)N[C@@H](CCCCN)C(N)=O)cc1
2.4 µM | 425 | 1020 µM | – | – | – | – | CC(=O)Oc1cccc(C(=O)N[C@@H](Cc2ccccc2)C(=O)N[C@@H](CCCCN)C(N)=O)c1
5 µM | 30 | 148 µM | – | – | – | – | NCCCC[C@H](NC(=O)[C@H](Cc1ccccc1)NC(=O)c1ccc(N)nc1)C(N)=O
3.2 µM | 636 | 2040 µM | – | – | – | – | NCCCC[C@H](NC(=O)[C@H](Cc1ccccc1)NC(=O)CCc1ccccc1)C(N)=O
9 µM | 9 | 84 µM | – | – | – | – | NCCCC[C@H](NC(=O)[C@H](Cc1ccccc1)NC(=O)c1ccc(-c2ccccc2)cc1)C(N)=O
0.39 µM | 2140 | 835 µM | 639 µM | 51 | 1640 | 20 µM | NCCCC[C@H](NC(=O)[C@H](Cc1ccccc1)NC(=O)[C@H](Cc1c[nH]c2ccccc12)NC(=O)OCc1ccccc1)C(N)=O (Cbz-Trp-Phe-Lys-NH2)
1.4 µM | 96 | 135 µM | – | – | – | – | NCCCC[C@H](NC(=O)[C@H](Cc1ccc(O)cc1)NC(=O)OCc1ccccc1)C(N)=O (Cbz-Tyr-Lys-NH2)
14 µM | – | – | – | – | – | – | NC(=O)[C@H](Cc1c[nH]cn1)NC(=O)[C@H](Cc1ccccc1)NC(=O)OCc1ccccc1 (Cbz-Phe-His-NH2)
2.9 µM | 9 | 26 µM | – | – | – | – | CN(C)c1ccc(C(=O)N[C@@H](Cc2ccccc2)C(=O)N[C@@H](CCCCN)C(N)=O)cc1
16 µM | – | – | – | – | – | – | C[C@H](NC(=O)[C@H](Cc1ccccc1)NC(=O)OCc1ccccc1)C(N)=O
3.1 µM | 18 | 56 µM | – | – | – | – | NCCCC[C@H](NC(=O)[C@H](Cc1c[nH]cn1)NC(=O)OCc1ccccc1)C(N)=O (Cbz-His-Lys-NH2)
4.6 µM | 187 | 860 µM | – | – | – | – | NCCCC[C@H](NC(=O)[C@H](Cc1ccccc1)NC(=O)c1ccnc(-c2cc(C(=O)O)ccn2)c1)C(N)=O
2.6 µM | 272 | 706 µM | – | – | – | – | CC(=O)Oc1ccc(C(=O)N[C@@H](Cc2ccccc2)C(=O)N[C@@H](CCCCN)C(N)=O)cc1
1 µM | 312 | 312 µM | – | – | – | – | CC(C)(C)c1ccc(C(=O)N[C@@H](Cc2ccccc2)C(=O)N[C@@H](CCCCN)C(N)=O)cc1
1.7 µM | 34 | 58 µM | – | – | – | – | NCCCC[C@H](NC(=O)[C@H](Cc1ccc(-c2cccc(Cl)c2)cc1)NC(=O)OCc1ccccc1)C(N)=O
7 µM | 506 | 3550 µM | – | – | – | – | NCCCC[C@H](NC(=O)[C@H](Cc1ccccc1)NC(=O)[C@H](CCC(N)=O)NC(=O)OCc1ccccc1)C(N)=O (Cbz-Gln-Phe-Lys-NH2)
1.7 µM | 66 | 113 µM | – | – | – | – | Cc1ccc(-c2ccc(C[C@H](NC(=O)OCc3ccccc3)C(=O)N[C@@H](CCCCN)C(N)=O)cc2)cc1
2.5 µM | 54 | 135 µM | – | – | – | – | NCCCC[C@H](NC(=O)[C@H](Cc1ccccc1)NC(=O)CCc1ccc(O)cc1)C(N)=O
6.8 µM | 20 | 134 µM | – | – | – | – | NCCCC[C@H](NC(=O)[C@H](Cc1ccccc1)NC(=O)c1c(F)c(F)c(F)c(F)c1F)C(N)=O

Ki [1] | Ratio Ki [2] | Ki [3] | Ki [4] | Ratio Ki [5] | Ratio Ki [6] | Ki [7] | SMILES
2.6 µM | 595 | 1550 µM | – | – | – | – | CNCCCC[C@H](NC(=O)[C@H](Cc1ccccc1)NC(=O)OCc1ccccc1)C(N)=O
1 µM | 301 | 301 µM | – | – | – | – | NCCCC[C@H](NC(=O)[C@H](Cc1ccccc1)NC(=O)c1ccc2ccccc2c1)C(N)=O
28 µM | 12 | 349 µM | – | – | – | – | N=C(N)NCCC[C@H](NC(=O)[C@H](Cc1ccccc1)NC(=O)OCc1ccccc1)C(N)=O (Cbz-Phe-Arg-NH2)
1.8 µM | 21 | 38 µM | – | – | – | – | NCCCC[C@H](NC(=O)[C@H](Cc1ccc(-c2cccc(N)c2)cc1)NC(=O)OCc1ccccc1)C(N)=O
28 µM | – | – | – | – | – | – | NC(=O)[C@H](N)NC(=O)[C@H](Cc1ccccc1)NC(=O)OCc1ccccc1
2.4 µM | 32 | 77 µM | – | – | – | – | NCCCC[C@H](NC(=O)[C@H](Cc1ccc(-c2ccccc2)cc1)NC(=O)OCc1ccccc1)C(N)=O (Cbz-[Bip]-Lys-NH2)
2.3 µM | 113 | 261 µM | – | – | – | – | NCCCC[C@H](NC(=O)[C@H](Cc1ccccc1)NC(=O)c1ccc(Br)cc1)C(N)=O
2.7 µM | 651 | 1760 µM | – | – | – | – | NCCCC[C@H](NC(=O)[C@H](Cc1ccccc1)NC(=O)c1cc([N+](=O)[O-])ccc1Cl)C(N)=O
20 µM | 169 | 3390 µM | – | – | – | – | Cc1cccc(C)c1C(=O)N[C@@H](Cc1ccccc1)C(=O)N[C@@H](CCCCN)C(N)=O
27 µM | 64 | 1730 µM | – | – | – | – | NC(=O)[C@H](CCCC(N)O)NC(=O)[C@H](Cc1ccccc1)NC(=O)OCc1ccccc1 (stereo partly specified)
4.2 µM | 24 | 100 µM | – | – | – | – | NCCCC[C@H](NC(=O)[C@H](Cc1c[nH]c2ccccc12)NC(=O)OCc1ccccc1)C(N)=O (Cbz-Trp-Lys-NH2)
14 µM | 310 | 4340 µM | – | – | – | – | CC(C)C[C@H](NC(=O)[C@H](Cc1ccccc1)NC(=O)OCc1ccccc1)C(N)=O (Cbz-Phe-Leu-NH2)
6.1 µM | 8.4 | 51 µM | – | – | – | – | NCCCC[C@H](NC(=O)[C@H](Cc1ccccc1)NC(=O)C1CCCCN1)C(N)=O (stereo partly drawn) (H-[ξPip]-Phe-Lys-NH2)
5.5 µM | 15 | 80 µM | – | – | – | – | NCCCC[C@H](NC(=O)[C@H](Cc1ccccc1)NC(=O)c1ccccn1)C(N)=O
2.5 µM | 156 | 389 µM | – | – | – | – | Cc1cccc(-c2ccc(C[C@H](NC(=O)OCc3ccccc3)C(=O)N[C@@H](CCCCN)C(N)=O)cc2)c1
64 µM | 111 | 7100 µM | – | – | – | – | CSCC[C@H](NC(=O)[C@H](Cc1ccccc1)NC(=O)OCc1ccccc1)C(N)=O (Cbz-Phe-Met-NH2)
26 µM | 107 | 2790 µM | – | – | – | – | NC(=O)[C@H](Cc1ccc(N)cc1)NC(=O)[C@H](Cc1ccccc1)NC(=O)OCc1ccccc1 (Cbz-Phe-[Phe(4-NH2)]-NH2)
3.5 µM | 703 | 2460 µM | – | – | – | – | NCCC[C@H](NC(=O)[C@H](Cc1ccccc1)NC(=O)OCc1ccccc1)C(N)=O
2.6 µM | 28 | 74 µM | – | – | – | – | NCCCC[C@H](NC(=O)[C@H](Cc1ccc(-c2ccc(-c3ccccc3)cc2)cc1)NC(=O)OCc1ccccc1)C(N)=O
17 µM | – | – | – | – | – | – | CC(C)[C@H](NC(=O)[C@H](Cc1ccccc1)NC(=O)OCc1ccccc1)C(N)=O (Cbz-Phe-Val-NH2)

Reference: ChEMBL document CHEMBL2380300, “Identification of new peptide amides as selective cathepsin L inhibitors: the first step towards selective irreversible inhibitors?” (Bioorg Med Chem Lett, 2013)
